One data set addresses T1, Histone deacetylase 8 (Homo sapiens, UniProt Q9BY41).
T1 sequence (Q9BY41 whole entry): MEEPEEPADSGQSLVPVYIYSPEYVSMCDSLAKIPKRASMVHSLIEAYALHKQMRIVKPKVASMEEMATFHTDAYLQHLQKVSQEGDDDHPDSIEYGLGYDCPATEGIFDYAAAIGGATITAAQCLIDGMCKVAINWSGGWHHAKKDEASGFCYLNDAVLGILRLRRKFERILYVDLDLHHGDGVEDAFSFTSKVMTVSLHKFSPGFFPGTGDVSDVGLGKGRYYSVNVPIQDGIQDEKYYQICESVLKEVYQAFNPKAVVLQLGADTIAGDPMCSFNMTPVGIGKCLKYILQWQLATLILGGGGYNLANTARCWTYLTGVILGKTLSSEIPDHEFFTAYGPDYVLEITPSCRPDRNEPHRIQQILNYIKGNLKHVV
As to the kind of experiment: Inhibition of human recombinant HDAC8 using Fluor de Lys as substrate.

For data set [1], the system named is HepG2. Nature of the data set: cells. The class given is functional, cell-based. Particulars: Homo sapiens, HepG2, 24 h.
Data set [2] relates to SH-SY5Y. As to the kind of experiment: Cytotoxicity against retinoic acid-differentiated human SH-SY5Y cells assessed as cell survival at 20 uM. The class given is cell-based. An outline of the steps:
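SH-SY5Y cells are differentiated for 7–8 days in 1% FBS medium with 10 µM retinoic acid, then seeded at 2×10^4 cells/well in 1% FBS medium with 5 µM RA. After 24 h they go into phenol-red-free 1% FBS/RA medium with DMSO or 0.5–50 µM inhibitor, without or with 100 µM LY294002, for 24 h. Readout: XTT viability as % survival vs vehicle, four replicates ± SD, one-way ANOVA with Dunnett.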

For data set [3], the system named is HepG2. Nature of the data set: cells. The class given is functional, cell-based. Particulars: Homo sapiens, HepG2, 72 h.
Data set [4] relates to SH-SY5Y. As to the kind of experiment: cells. The class given is functional, cell-based. Particulars: Homo sapiens, 48 h.
Data set [5] has as its system SH-SY5Y. As to the kind of experiment: cells. Particulars: Homo sapiens, 24 h. It counts as functional, cell-based.
Data set [6] concerns SH-SY5Y. Nature of the data set: Neuroprotective activity against LY294002-induced stress in retinoic acid-differentiated human SH-SY5Y cells assessed as cell survival at 0.5 to 20 uM. It counts as functional, cell-based. In outline:
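SH-SY5Y cells pre-differentiated with retinoic acid, seeded at 2×10^4 cells/well in 1% FBS medium with 5 µM retinoic acid. After 24 h, medium changed to phenol red free 1% FBS medium with 5 µM retinoic acid plus vehicle (DMSO) or 0.5–50 µM inhibitor (final), with or without 100 µM LY294002. Viability by XTT after 24 h. Expressed as percent survival relative to vehicle, four replicates ± SD. Analysed by one-way ANOVA with Dunnett's test.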

In data set [7] the target is Histone deacetylase 3/Nuclear receptor corepressor 2 (HDAC3/NCoR2) (Homo sapiens, UniProt O15379). As to the kind of experiment: Inhibition of human recombinant HDAC3/NCoR2 using fluorophore-conjugated substrate Boc-L-Lys(Ac)-AMC. It counts as protein-complex assay.
Data set [8] deals with HeLa. As to the kind of experiment: cells. The class given is functional, cell-based. Particulars: Homo sapiens, 72 h.
Data set [9] deals with SH-SY5Y. Nature of the data set: cells. The class given is functional, cell-based. Particulars: Homo sapiens, 72 h.
The test system of data set [10] is HeLa. Nature of the data set: cells. The class given is functional, cell-based. Particulars: Homo sapiens, 48 h.
Data set [11] has as its system HepG2. Nature of the data set: cells. It counts as functional, cell-based. Particulars: Homo sapiens, HepG2, 48 h.
In data set [12] the test system is HeLa. As to the kind of experiment: cells. The class given is functional, cell-based. Particulars: Homo sapiens, 24 h.
In data set [13] the target is Matrix metalloproteinase-14 (Homo sapiens, UniProt P50281). As to the kind of experiment: Inhibition of MMP14.
The next data set has as its target Stromelysin-1 (Homo sapiens, UniProt P08254). As to the kind of experiment: Inhibition of MMP3.
The subject of data set [14] is HepG2. As to the kind of experiment: Induction of apoptosis in human HepG2 cells assessed as cleavage of caspase 3 at 1 to 10 uM after 14 hrs by Western blot analysis. The class given is functional, cell-based. In outline:
(§1)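 HepG2 cells are seeded at 2.7×10^5 cells/well in D7 medium (DMEM, 7% FBS), refed after 24 h, and after 1 h at 37 °C treated with DMSO or 1, 5 or 10 µM inhibitor. Lysis is in ice-cold 1% CHAPSO buffer (50 mM Hepes pH 7.4), 45 min at 4 °C. Immunoblots are probed for cleaved caspase 3 Asp175, acetyl-Lys373 p53, total p53 and GAPDH, detected by chemiluminescence, with band densitometry.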
On the technique in general: A western blot detects proteins with antibodies after separation by electrophoresis.

The test system of data set [15] is HepG2. Nature of the data set: Induction of apoptosis in human HepG2 cells assessed as hyperacetylation of p53 after 24 hrs by Western blot analysis. It counts as functional, cell-based. In outline:
as §1

The subject of data set [16] is HepG2. Nature of the data set: Induction of apoptosis in human HepG2 cells assessed as cleavage of caspase 3 at 1 to 10 uM after 24 hrs by Western blot analysis. It counts as functional, cell-based. An outline of the steps: as §1
Data set [17] has as its system HepG2. As to the kind of experiment: Induction of apoptosis in human HepG2 cells assessed as hyperacetylation of p53 at 1 to 10 uM by Western blot analysis. The class given is functional, cell-based. In outline:
as §1

The target in data set [18] is T2, Histone deacetylase (Homo sapiens) (UniProt Q13547+O15379+Q9UBN7+Q92769+Q9UQL6+Q8WUI4+Q9BY41+Q96DB2+P56524+Q9UKV0+Q969S8). Nature of the data set: Inhibition of HDAC in retinoic acid-differentiated human SH-SY5Y cells assessed as increase in histone H4 acetylation at 1 uM after 24 hrs by Western blot analysis in presence of 100 uM LY294002. The class given is cell-based.

Data set [19] concerns the target T2, Histone deacetylase (Homo sapiens). As to the kind of experiment: Inhibition of HDAC in retinoic acid-differentiated human SH-SY5Y cells assessed as increase in histone H4 acetylation at 1 uM after 24 hrs by Western blot analysis. It counts as cell-based.

The source made the active and inactive calls. The rule behind the calls is not given here.

The IC50 is the midpoint of a concentration-inhibition curve. One may read the EC50 as the concentration giving half of the maximal effect.

Sequence of Histone deacetylase 3/Nuclear receptor corepressor 2 (HDAC3/NCoR2) (O15379 whole entry): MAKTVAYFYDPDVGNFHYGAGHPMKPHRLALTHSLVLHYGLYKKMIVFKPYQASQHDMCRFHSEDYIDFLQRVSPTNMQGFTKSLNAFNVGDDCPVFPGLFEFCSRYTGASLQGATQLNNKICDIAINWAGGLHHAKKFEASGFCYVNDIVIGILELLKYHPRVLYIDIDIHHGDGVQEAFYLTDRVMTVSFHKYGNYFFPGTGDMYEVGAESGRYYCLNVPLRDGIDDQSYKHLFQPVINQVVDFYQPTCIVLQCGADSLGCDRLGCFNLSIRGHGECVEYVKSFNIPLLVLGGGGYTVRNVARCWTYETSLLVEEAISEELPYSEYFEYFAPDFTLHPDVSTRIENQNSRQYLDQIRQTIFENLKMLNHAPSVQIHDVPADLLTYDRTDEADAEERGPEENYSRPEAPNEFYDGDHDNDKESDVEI
Sequence of Histone deacetylase 3/Nuclear receptor corepressor 2 (HDAC3/NCoR2) (Q9Y618 whole entry, further chain): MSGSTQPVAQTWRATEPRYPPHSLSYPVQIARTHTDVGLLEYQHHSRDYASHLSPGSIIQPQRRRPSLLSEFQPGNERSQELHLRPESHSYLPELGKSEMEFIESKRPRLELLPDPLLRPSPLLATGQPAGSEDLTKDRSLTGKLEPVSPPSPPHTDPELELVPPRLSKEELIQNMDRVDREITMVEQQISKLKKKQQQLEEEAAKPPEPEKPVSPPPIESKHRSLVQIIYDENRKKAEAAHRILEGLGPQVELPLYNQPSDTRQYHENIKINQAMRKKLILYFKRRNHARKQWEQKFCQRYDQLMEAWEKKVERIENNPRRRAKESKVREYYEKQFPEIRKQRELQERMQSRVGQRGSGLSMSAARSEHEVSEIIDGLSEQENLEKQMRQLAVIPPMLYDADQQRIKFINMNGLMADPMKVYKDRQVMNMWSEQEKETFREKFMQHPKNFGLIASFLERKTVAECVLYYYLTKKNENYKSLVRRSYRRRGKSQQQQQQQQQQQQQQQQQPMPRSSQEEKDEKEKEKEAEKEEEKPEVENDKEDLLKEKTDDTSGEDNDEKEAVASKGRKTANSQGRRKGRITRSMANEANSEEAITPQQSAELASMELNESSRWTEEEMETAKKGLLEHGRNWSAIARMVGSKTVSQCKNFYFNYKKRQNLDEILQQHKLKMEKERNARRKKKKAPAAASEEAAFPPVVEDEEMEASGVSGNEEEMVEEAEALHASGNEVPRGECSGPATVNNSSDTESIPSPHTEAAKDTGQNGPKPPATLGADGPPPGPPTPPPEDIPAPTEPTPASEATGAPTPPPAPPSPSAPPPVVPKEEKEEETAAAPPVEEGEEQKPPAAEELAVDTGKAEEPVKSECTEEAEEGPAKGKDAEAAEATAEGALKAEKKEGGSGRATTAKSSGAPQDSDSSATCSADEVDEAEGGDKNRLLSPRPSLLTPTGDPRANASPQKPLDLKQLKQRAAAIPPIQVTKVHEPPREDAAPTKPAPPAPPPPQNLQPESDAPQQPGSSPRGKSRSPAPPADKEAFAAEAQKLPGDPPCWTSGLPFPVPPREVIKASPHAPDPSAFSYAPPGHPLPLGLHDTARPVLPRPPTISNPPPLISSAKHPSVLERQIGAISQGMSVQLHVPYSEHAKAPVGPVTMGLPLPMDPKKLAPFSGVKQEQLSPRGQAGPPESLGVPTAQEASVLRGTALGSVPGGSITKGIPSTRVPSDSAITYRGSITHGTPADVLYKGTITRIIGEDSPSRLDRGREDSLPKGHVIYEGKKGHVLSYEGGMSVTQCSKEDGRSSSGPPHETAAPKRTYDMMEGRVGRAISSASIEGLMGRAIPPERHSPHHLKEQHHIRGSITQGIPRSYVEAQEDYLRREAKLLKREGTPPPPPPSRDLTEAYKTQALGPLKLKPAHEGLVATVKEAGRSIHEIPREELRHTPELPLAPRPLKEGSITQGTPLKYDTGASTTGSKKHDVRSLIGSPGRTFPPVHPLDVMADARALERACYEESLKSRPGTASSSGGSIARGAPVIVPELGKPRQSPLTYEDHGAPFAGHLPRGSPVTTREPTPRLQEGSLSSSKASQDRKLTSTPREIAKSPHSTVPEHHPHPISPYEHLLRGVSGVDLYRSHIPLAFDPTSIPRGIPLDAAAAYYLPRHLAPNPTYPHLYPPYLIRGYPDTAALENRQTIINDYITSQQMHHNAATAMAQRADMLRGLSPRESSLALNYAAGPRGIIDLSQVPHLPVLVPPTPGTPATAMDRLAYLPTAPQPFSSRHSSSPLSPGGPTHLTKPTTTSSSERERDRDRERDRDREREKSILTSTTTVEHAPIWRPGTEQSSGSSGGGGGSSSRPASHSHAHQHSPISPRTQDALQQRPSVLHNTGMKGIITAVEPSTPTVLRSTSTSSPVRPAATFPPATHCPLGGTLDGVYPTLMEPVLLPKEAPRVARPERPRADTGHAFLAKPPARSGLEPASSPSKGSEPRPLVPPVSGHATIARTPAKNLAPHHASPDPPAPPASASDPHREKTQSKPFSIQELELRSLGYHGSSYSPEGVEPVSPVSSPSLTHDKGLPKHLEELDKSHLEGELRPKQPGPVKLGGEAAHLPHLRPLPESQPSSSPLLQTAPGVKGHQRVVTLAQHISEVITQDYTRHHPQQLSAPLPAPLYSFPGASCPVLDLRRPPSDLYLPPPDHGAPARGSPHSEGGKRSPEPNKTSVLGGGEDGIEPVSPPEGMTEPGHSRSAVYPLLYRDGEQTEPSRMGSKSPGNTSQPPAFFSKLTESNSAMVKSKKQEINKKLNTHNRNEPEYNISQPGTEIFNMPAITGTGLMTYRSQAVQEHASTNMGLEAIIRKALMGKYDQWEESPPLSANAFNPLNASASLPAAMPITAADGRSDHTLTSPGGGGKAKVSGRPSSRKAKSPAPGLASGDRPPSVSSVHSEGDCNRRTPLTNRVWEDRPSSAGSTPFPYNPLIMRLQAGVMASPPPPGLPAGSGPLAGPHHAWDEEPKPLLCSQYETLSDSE
Sequence of Stromelysin-1 (P08254 whole entry): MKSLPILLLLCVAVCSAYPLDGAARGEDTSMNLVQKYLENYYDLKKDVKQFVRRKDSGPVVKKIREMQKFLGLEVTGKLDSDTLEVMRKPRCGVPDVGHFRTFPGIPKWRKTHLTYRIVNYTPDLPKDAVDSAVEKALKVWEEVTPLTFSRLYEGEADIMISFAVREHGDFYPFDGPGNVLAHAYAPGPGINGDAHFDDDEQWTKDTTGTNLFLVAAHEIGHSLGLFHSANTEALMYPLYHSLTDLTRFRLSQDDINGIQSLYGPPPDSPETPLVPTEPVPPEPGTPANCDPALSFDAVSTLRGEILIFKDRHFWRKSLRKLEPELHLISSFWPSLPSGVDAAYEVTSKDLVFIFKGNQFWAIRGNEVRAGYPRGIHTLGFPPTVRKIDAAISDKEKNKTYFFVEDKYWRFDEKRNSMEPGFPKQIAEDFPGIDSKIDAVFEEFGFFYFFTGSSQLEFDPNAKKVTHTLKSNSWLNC

Take `O=C(CCCCCCC(=O)Nc1cnn(Cc2ccccc2)c1)NO`: the figures for the IC50 (on Histone deacetylase 8; in [7]) were 0.076 µM and 0.044 µM, respectively. Further, the EC50 in the data set on HepG2 [1] was more than 50 µM; in the data set with HepG2 [3], 5.5 µM; in the data set on SH-SY5Y [4], 22.7 µM; in the data set on SH-SY5Y [5], more than 50 µM; in the data set on HeLa [8], 5.5 µM; in the data set with SH-SY5Y [9], 23.2 µM. For the same molecule, the EC50 with HeLa [10] was 10.6 µM; in the data set with HepG2 [11], 12.6 µM; in the data set with HeLa [12], 46.6 µM. The Activity result in the data set with SH-SY5Y [2] is “Non-toxic”. Besides, in the data set on SH-SY5Y [6], the result was inactive.
Regarding `[N-]=[N+]=NCc1cc(N=[N+]=[N-])cc(C(=O)Nc2ccc(Cn3cc(NC(=O)CCCCCCC(=O)NO)cn3)cc2)c1`, the values for the 50% inhibitory concentration (IC50) (at Histone deacetylase 8; in data set [7]) were 0.487 µM and 0.432 µM, respectively.
Consider `[N-]=[N+]=NCc1cc(COc2ccc(NC(=O)CCCCCCC(=O)NO)cc2)cc(N=[N+]=[N-])c1`, for which the IC50 in [7] worked out at 1.48 µM.
`CNC(=O)[C@H](Cc1c[nH]c2ccccc12)NC(=O)[C@@H](CC(=O)NO)CC(C)C` [ILOMASTAT]: the IC50 in [13] is 0.00041 µM; against Stromelysin-1, 0.00762 µM.
Take `O=C(CCCCCCC(=O)Nc1ccccc1)NO`: the result with HepG2 [14] and with HepG2 [16] was Active. Besides, the outcome with HepG2 [15] and with HepG2 [17] was inactive.
Consider `O=C(CCCCCCC(=O)Nc1cnn(Cc2ccc([N+](=O)[O-])cc2)c1)NO`, for which the results for the IC50 (at Histone deacetylase 8; in data set [7]) were 0.082 µM and 0.059 µM, respectively.
Take `[N-]=[N+]=Nc1ccc(-c2cc(C(=O)NCCCCCCC(=O)NO)no2)cc1`: the IC50 is 0.707 µM on Histone deacetylase 8 and 0.073 µM in data set [7]. Also, the inhibition entry in [18] and in data set [19] was “Active” throughout.
As for `CC(C)(C)OC(=O)Nc1ccc(Cn2cc(NC(=O)CCCCCCC(=O)NO)cn2)cc1`, the results for the IC50 (at Histone deacetylase 8; in data set [7]) were 0.147 µM and 0.191 µM, respectively.
Take `[N-]=[N+]=Nc1ccc(Cn2cc(NC(=O)CCCCCCC(=O)NO)cn2)cc1`: the IC50 at Histone deacetylase 8 is 0.028 µM; in [7] it was 0.022 µM. Further, the EC50 was more than 50 µM with HepG2 [1]; 5.9 µM with HepG2 [3]; 23.6 µM in the data set with SH-SY5Y [4]; more than 50 µM with SH-SY5Y [5]; 4.6 µM in the data set with HeLa [8]; 23.1 µM in the data set on SH-SY5Y [9]. Also, the EC50 worked out at 9.9 µM in the data set with HeLa [10], 12.7 µM in the data set on HepG2 [11] and 38.3 µM in the data set with HeLa [12]. In addition, the Activity entry in the data set on SH-SY5Y [2] was “Non-toxic”. The outcome with SH-SY5Y [6] was inactive.
